Reference: ChEMBL document CHEMBL4052629, “Scutellarin derivatives as apoptosis inducers: Design, synthesis and biological evaluation” (Eur J Med Chem, 2017)
Activity calls are given as the source filed them. No cut-off for these calls is given here.

Legend:
[1] = tested on: HepG2; assay: Induction of apoptosis in human HepG2 cells assessed as early apoptotic cells at 0.6 uM after 72 hrs by Annexin V-APC/7-AAD or propidium iodide staining-based flow cytometric analysis (reference value: 1.87%); assay type: functional
[2] = tested on: HepG2; assay: Cell cycle arrest in human HepG2 cells assessed as accumulation at G2/M phase at 1.2 uM after 72 hrs by propidium iodide staining-based flow cytometric analysis (reference value: 21.4%); assay type: functional
In short: (§1)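 Concentrations used were 0, 0.3, 0.6 and 1.2 μM in HepG2 and 0, 0.16, 0.31 and 1.25 μM in PC-3, with untreated cells as control, for 72 h. Cells were trypsinized, washed in PBS, fixed in cold ethanol at 4 °C overnight, then incubated 30 min in PBS containing RNase A and propidium iodide. DNA content was read by flow cytometry to give phase distribution.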

[3] = tested on: L02; assay: Induction of apoptosis in human LO2 cells assessed as early apoptotic cells at 1.2 uM after 72 hrs by Annexin V-FITC/7-AAD or propidium iodide staining-based flow cytometric analysis (reference value: 3.65%); assay type: cell-based; conditions: l02, 72 h
[4] = tested on: HepG2; assay: Induction of apoptosis in human HepG2 cells assessed as cell shrinkage at 0.3 to 0.6 uM after 48 hrs by Hoechst 33258 staining-based fluorescent microscopic analysis; assay type: functional
In short: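 HepG2 cells grown on coverslips were treated for 48 h at 0.3, 0.6 or 1.2 μM, then fixed in 4% paraformaldehyde for 10 min. After PBS washes, cells were stained with Hoechst 33258 for 5 min and washed again. Nuclear morphology was examined by fluorescence imaging at 350 nm excitation and 460 nm emission.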

[5] = Induction of apoptosis in human LO2 cells assessed as viable cells at 1.2 uM after 72 hrs by Annexin V-FITC/7-AAD or propidium iodide staining-based flow cytometric analysis (reference value: 94.26%); assay type: cell-based, L02; conditions: read-out: Activity
[6] = tested on: HepG2; assay: Induction of apoptosis in human HepG2 cells assessed as viable cells at 1.2 uM after 72 hrs by Annexin V-APC/7-AAD or propidium iodide staining-based flow cytometric analysis (reference value: 90.08%); assay type: functional; conditions: HepG2, 72 h, read-out: Activity
[7] = tested on: HepG2; assay: Induction of apoptosis in human HepG2 cells assessed as reduction in adherent cells at 0.3 to 0.6 uM after 48 hrs by Hoechst 33258 staining-based fluorescent microscopic analysis; assay type: functional, cell-based
In short: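 HepG2 cells on sterile cover slips in 6-well plates exposed to 0, 0.3, 0.6 or 1.2 μM, or vehicle, for 48 h. Fixed in 4% paraformaldehyde for 10 min, PBS-washed, stained with Hoechst 33258 for 5 min. Nuclear morphology and adherent cell number viewed at 350 nm excitation / 460 nm emission. Non-treated cells served as control.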

[8] = tested on: HepG2; assay: Induction of apoptosis in human HepG2 cells assessed as necrotic cells at 0.6 uM after 72 hrs by Annexin V-APC/7-AAD or propidium iodide staining-based flow cytometric analysis (reference value: 1.87%); assay type: functional
[9] = tested on: PC-3; assay: Induction of apoptosis in human PC3 cells assessed as cell shrinkage at 0.16 to 1.25 uM after 48 hrs by Hoechst 33258 staining-based fluorescent microscopic analysis; assay type: functional
In short: (§2)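 PC-3 cells grown on sterile cover slips were exposed to 0, 0.16, 0.31 or 1.25 μM, or vehicle, for 48 h. Then fixed with 4% paraformaldehyde for 10 min, washed twice in PBS, stained with Hoechst 33258 for 5 min and washed again. Nuclei imaged at 350 nm excitation and 460 nm emission.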

[10] = tested on: L02; assay: Induction of apoptosis in human LO2 cells assessed as late apoptotic cells at 1.25 uM after 72 hrs by Annexin V-FITC/7-AAD or propidium iodide staining-based flow cytometric analysis (reference value: 0.11%); assay type: cell-based; conditions: l02, 72 h
[11] = tested on: PC-3; assay: Induction of apoptosis in human PC3 cells assessed as late apoptotic cells at 1.25 uM after 72 hrs by Annexin V-APC/7-AAD or propidium iodide staining-based flow cytometric analysis (reference value: 4.74%); assay type: functional
[12] = tested on: PC-3; assay: Cell cycle arrest in human PC3 cells assessed as accumulation at G2/M phase at 0.31 uM after 72 hrs by propidium iodide staining-based flow cytometric analysis (reference value: 10.19%); assay type: functional; in short: as §1
[13] = tested on: PC-3; assay: Induction of apoptosis in human PC3 cells assessed as late apoptotic cells at 0.31 uM after 72 hrs by Annexin V-APC/7-AAD or propidium iodide staining-based flow cytometric analysis (reference value: 4.74%); assay type: functional
[14] = tested on: PC-3; assay: Cell cycle arrest in human PC3 cells assessed as accumulation at G2/M phase at 0.16 uM after 72 hrs by propidium iodide staining-based flow cytometric analysis (reference value: 10.19%); assay type: functional; in short: as §1
[15] = tested on: PC-3; assay: Induction of apoptosis in human PC3 cells assessed as rupture of cell membrane at 0.16 to 1.25 uM after 48 hrs by Hoechst 33258 staining-based fluorescent microscopic analysis; assay type: functional; in short: as §2
[16] = tested on: PC-3; assay: Cell cycle arrest in human PC3 cells assessed as accumulation at S phase at 0.31 uM after 72 hrs by propidium iodide staining-based flow cytometric analysis (reference value: 36.46%); assay type: functional; in short: as §1
[17] = Induction of apoptosis in human LO2 cells assessed as viable cells at 1.25 uM after 72 hrs by Annexin V-FITC/7-AAD or propidium iodide staining-based flow cytometric analysis (reference value: 94.26%); assay type: cell-based, L02; conditions: read-out: Activity
[18] = tested on: PC-3; assay: Induction of apoptosis in human PC3 cells assessed as late apoptotic cells at 0.16 uM after 72 hrs by Annexin V-APC/7-AAD or propidium iodide staining-based flow cytometric analysis (reference value: 4.74%); assay type: functional

| SMILES | Activity [1] | Activity [2] | Activity [3] | Activity [4] | viability at 72 h, 1.2 µM [5] | viability at 1.2 µM [6] | Activity [7] | Activity [8] | Activity [9] | Activity [10] | Activity [11] | Activity [12] | Activity [13] | Activity [14] | Activity [15] | Activity [16] | viability at 72 h, 1.25 µM [17] | Activity [18] |
| --- | --- | --- | --- | --- | --- | --- | --- | --- | --- | --- | --- | --- | --- | --- | --- | --- | --- | --- |
| O=C(NCCCOc1no[n+]([O-])c1S(=O)(=O)c1ccccc1)[C@H]1O[C@@H](Oc2cc3oc(-c4ccc(OCc5ccccc5)cc4)cc(=O)c3c(O)c2OCc2ccccc2)[C@H](O)[C@@H](O)[C@@H]1O | 13.13% | 3.24% | 14.2% | Active | 81.5% | 41.8% | Active | 2.31% |  |  |  |  |  |  |  |  |  |  |
| COc1ccc(-c2cc(=O)c3c(O)c(OC)c(O[C@@H]4O[C@H](C(=O)NCCOc5no[n+]([O-])c5S(=O)(=O)c5ccccc5)[C@@H](O)[C@H](O)[C@H]4O)cc3o2)cc1 |  |  |  |  |  |  |  |  | Active | 2.95% | 43.54% | 13.48% | 22.46% | 11.62% | Active | 43.3% | 78.4% | 12.75% |
